{"data": "Measurements of several laboratories", "target": "Serine/threonine-protein kinase D3 (PRKD3, Homo sapiens, UniProt O94806)", "One construct used (O94806 1-890)": "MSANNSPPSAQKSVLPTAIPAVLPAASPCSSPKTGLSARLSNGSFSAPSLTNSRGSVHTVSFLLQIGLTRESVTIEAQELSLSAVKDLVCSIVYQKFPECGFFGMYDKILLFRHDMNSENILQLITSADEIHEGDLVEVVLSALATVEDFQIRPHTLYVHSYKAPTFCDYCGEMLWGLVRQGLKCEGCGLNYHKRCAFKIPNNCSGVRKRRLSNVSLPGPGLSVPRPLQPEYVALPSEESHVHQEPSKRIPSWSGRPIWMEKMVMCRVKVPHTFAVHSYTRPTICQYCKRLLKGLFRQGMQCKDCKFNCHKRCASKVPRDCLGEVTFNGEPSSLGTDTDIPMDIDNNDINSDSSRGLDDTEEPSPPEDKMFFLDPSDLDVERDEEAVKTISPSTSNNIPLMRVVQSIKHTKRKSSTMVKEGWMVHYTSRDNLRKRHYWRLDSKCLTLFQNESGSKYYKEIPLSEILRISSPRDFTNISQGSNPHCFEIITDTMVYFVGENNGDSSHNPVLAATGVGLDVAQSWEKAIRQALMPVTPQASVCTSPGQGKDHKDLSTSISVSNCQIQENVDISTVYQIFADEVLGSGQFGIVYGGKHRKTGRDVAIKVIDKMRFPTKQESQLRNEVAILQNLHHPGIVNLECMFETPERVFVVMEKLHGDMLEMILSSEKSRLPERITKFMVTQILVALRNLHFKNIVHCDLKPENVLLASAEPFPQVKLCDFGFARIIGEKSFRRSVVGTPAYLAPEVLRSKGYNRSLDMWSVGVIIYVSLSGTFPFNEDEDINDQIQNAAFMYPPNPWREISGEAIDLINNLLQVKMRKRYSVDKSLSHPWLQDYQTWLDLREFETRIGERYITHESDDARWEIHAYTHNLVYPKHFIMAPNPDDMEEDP", "note": "Lines come from different studies, so protocols differ."}
{"Compound": "CC(C)(C)c1nc(-c2cccc(NS(=O)(=O)c3c(F)cccc3F)c2F)c(-c2ccnc(N)n2)s1", "read-out": "enzyme activity", "action": "inhibitor", "method": "radiometric", "concentration": "1 µM", "endpoint": "remaining activity", "value": "100%"}
{"Compound": "CC(C)(O)c1cncc(-c2nc3ccc(F)cc3n2C2CC2)c1", "read-out": "cell-free assay", "method": "competition with immobilised ligand", "concentration": "1 µM", "endpoint": "remaining binding", "value": "100%"}
{"Compound": "COc1cc2ncnc(Nc3ccc(Oc4ccccc4)c(C)c3C)c2cc1OC", "read-out": "enzyme activity", "action": "inhibitor", "concentration": "1 µM", "endpoint": "inhibition", "value": "8%"}
{"Compound": "N#CC1c2c([nH]c3c(Cl)c(Cl)ccc23)C(=O)NC12CCCCC2 (racemic)", "read-out": "thermal stability", "method": "DSF", "concentration": "10 µM", "endpoint": "ΔTm", "value": "0.9 °C"}
{"Compound": "COc1cccc2c(NCc3ccccc3)nc(-n3c(N)nc4ccccc43)nc12", "read-out": "target engagement in cells", "action": "inhibitor", "method": "chemoproteomics", "concentration": "20 mM", "endpoint": "inhibition", "value": "-8.9%"}
{"Compound": "O=C(O)c1cc(-c2ccc(C3CCNCC3)cc2)c2ccc(-c3ccc(C(F)(F)F)cc3)cc2c1", "read-out": "cell-free assay", "method": "competition with immobilised ligand", "concentration": "1 µM", "endpoint": "remaining binding", "value": "100%"}
{"Compound": "COc1cc(Nc2c(C#N)cnc3cc(OCCCN4CCN(C)CC4)c(OC)cc23)c(Cl)cc1Cl", "read-out": "cell-free assay", "concentration": "0.5 µM", "endpoint": "remaining signal", "value": "42.2%"}
{"Compound": "Cc1ccc(C(=O)Nc2ccc(CN3CCN(C)CC3)c(C(F)(F)F)c2)cc1C#Cc1cnc2cccnn12", "read-out": "enzyme activity", "action": "inhibitor", "concentration": "23.5 nM", "endpoint": "remaining activity", "value": "100%"}
{"Compound": "CNc1cc(Oc2cc(C(=O)Nc3cc(N4CCN(C)CC4)cc(C(F)(F)F)c3)ccc2C)ncn1", "read-out": "target engagement in cells", "action": "inhibitor", "method": "chemoproteomics", "cell line": "Huh-7", "concentration": "1 µM", "endpoint": "inhibition", "value": "-19.8%"}
{"Compound": "Nc1ncnc2occ(-c3ccc(NC(=O)Nc4cc(C(F)(F)F)ccc4F)cc3)c12", "read-out": "cell-free assay", "action": "inhibitor", "concentration": "20 µM", "endpoint": "remaining signal", "value": "42%"}
{"Compound": "CCOc1cc(-c2nncn2C)ccc1Nc1ncc2cc(C)nc(NCC(C)(C)C)c2n1", "read-out": "enzyme activity", "action": "inhibitor", "method": "FRET", "concentration": "1 µM", "endpoint": "inhibition", "value": "< 15%"}
{"Compound": "Cc1ccc(C(=O)NCc2ccsc2)cc1C#Cc1cn(C(C)C)c2ncnc(N)c12", "read-out": "enzyme activity", "action": "inhibitor", "concentration": "1 µM", "endpoint": "activity vs control", "value": "101%"}
{"Compound": "Cc1sc(C(=O)NC2COC2)cc1-n1cc(NC(=O)Nc2c(F)cccc2Cl)cn1", "read-out": "enzyme activity", "action": "inhibitor", "concentration": "10 µM", "endpoint": "remaining activity", "value": "105%"}
{"Compound": "O=C(NCc1ncc(C(F)(F)F)cc1Cl)c1ccc2c(c1)C1(CCS(=O)(=O)CC1)[C@H](C1CC1)N2S(=O)(=O)c1ccc(F)cc1", "read-out": "cell-free assay", "method": "competition with immobilised ligand", "concentration": "1 µM", "endpoint": "remaining binding", "value": "100%"}
{"Compound": "Cn1c2c(Cl)c(Cl)ccc2c2cc(N)[nH]c(=O)c21", "read-out": "thermal stability", "method": "DSF", "concentration": "10 µM", "endpoint": "ΔTm", "value": "1 °C"}
{"Compound": "CSc1cccnc1N1CCN(Cc2nc3ccccc3[nH]2)CC1", "read-out": "cell-free assay", "method": "competition with immobilised ligand", "concentration": "1 µM", "endpoint": "remaining binding", "value": "100%"}
{"Compound": "COc1cc(Cl)c(C(=O)N[C@@H](CN[C@H]2CC[C@@H](N)CC2)Cc2ccc(C#N)cc2)cc1-c1ccc(CN[C@H](C)c2ccc(C)cc2)o1", "read-out": "enzyme activity", "action": "inhibitor", "concentration": "1 µM", "endpoint": "remaining activity", "value": "93%"}
{"Compound": "CO[C@@H](C)c1c(Nc2ccc([C@@H](N(C)C(=O)C3CCS(=O)(=O)CC3)C(F)(F)F)cc2)cnc2cc(Cl)nn12", "read-out": "cell-free assay", "method": "competition with immobilised ligand", "concentration": "1 µM", "endpoint": "remaining binding", "value": "93%"}
{"Compound": "CC/C(=N\\NC(=O)NCc1cccc(O)c1)c1ccc(O)c(C)c1O", "read-out": "enzyme activity", "action": "inhibitor", "concentration": "0.1 µM", "endpoint": "inhibition", "value": "2.2%"}
{"Compound": "Cn1c2c(c3ccc(Cl)c(Cl)c31)C(C#N)C1(CCNCC1)NC2=O (racemic)", "read-out": "thermal stability", "method": "DSF", "concentration": "10 µM", "endpoint": "ΔTm", "value": "2.9 °C"}
{"Compound": "CC(C)CC(=O)N1CCc2nc(-c3ccc(Br)cc3)nc(N(C)Cc3ccccc3)c2C1", "read-out": "cell-free assay", "method": "competition with immobilised ligand", "concentration": "0.1 µM", "endpoint": "remaining binding", "value": "100%"}
{"Compound": "COc1cc2c(Nc3ccc(Br)cc3F)ncnc2cc1OCC1CCN(C)CC1", "read-out": "cell-free assay", "concentration": "0.5 µM", "endpoint": "remaining signal", "value": "91.7%"}
{"Compound": "CCCCN(CCCC)C(=O)CN1C[C@@H](c2cc(OC)c3c(c2)OCO3)[C@H](C(=O)O)[C@H]1CC(C)(C)CCC", "read-out": "cell-free assay", "method": "competition with immobilised ligand", "concentration": "1 µM", "endpoint": "remaining binding", "value": "100%"}
{"Compound": "O=C1Nc2ccc(Cl)cc2C1=Cc1cc(Cl)c(O)c(Cl)c1", "read-out": "cell-free assay", "concentration": "0.5 µM", "endpoint": "remaining signal", "value": "80.7%"}
